Test results published in ChEMBL document CHEMBL3525985, “Regiospecificity and stereospecificity of human UDP-glucuronosyltransferases in the glucuronidation of estriol, 16-epiestriol, 17-epiestriol, and 13-epiestradiol” (Drug Metab Dispos, 2013).

Tests used:
Format in all cases: ADME
[1] = target: T1, UDP-glucuronosyltransferase 2B4 (Homo sapiens, UniProt P06133); assay: Drug metabolism assessed as recombinant human C-terminal His-tagged UGT2B4-mediated 17-epiestriol-17-glucuronide formation at 200 uM after 15 to 60 mins by HPLC analysis in presence of UDPGA; details: recombinant enzyme
T1 sequence (P06133 whole entry): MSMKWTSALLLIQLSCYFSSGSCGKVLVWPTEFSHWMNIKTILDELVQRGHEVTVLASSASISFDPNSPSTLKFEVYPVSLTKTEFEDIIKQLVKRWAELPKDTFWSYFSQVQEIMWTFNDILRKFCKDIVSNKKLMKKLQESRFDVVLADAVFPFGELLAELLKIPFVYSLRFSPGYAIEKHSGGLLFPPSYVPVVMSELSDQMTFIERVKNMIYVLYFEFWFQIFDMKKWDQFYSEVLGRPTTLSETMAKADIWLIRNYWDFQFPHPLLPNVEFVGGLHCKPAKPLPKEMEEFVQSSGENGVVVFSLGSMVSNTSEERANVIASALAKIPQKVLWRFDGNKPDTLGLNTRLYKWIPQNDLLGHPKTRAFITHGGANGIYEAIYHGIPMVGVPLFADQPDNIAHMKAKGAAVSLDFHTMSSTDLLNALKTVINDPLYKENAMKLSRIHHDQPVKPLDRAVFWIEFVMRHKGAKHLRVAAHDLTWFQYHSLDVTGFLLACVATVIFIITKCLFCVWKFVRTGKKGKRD
In short: (§1)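 Screening at a single substrate concentration of 200 μM, in triplicate. The reaction used 5 or 50 µg of UGT-enriched insect cell membranes in 50 mM phosphate pH 7.4 with 10 mM MgCl₂ and 5 mM UDPGA, 10% final DMSO. Incubation was 15–60 min at 37°C. Perchloric acid stopped the reaction and supernatants were analysed by HPLC. Controls lacked UDPGA. Rates were normalized to relative UGT expression level.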

[2] = target: T2, UDP-glucuronosyltransferase 2A1 (Homo sapiens, UniProt P0DTE4); assay: Drug metabolism assessed as recombinant human C-terminal His-tagged UGT2A1-mediated 17-epiestriol-16-glucuronide formation at 200 uM after 15 to 60 mins by HPLC analysis in presence of UDPGA; details: recombinant enzyme; in short: as §1
T2 sequence (P0DTE4 whole entry): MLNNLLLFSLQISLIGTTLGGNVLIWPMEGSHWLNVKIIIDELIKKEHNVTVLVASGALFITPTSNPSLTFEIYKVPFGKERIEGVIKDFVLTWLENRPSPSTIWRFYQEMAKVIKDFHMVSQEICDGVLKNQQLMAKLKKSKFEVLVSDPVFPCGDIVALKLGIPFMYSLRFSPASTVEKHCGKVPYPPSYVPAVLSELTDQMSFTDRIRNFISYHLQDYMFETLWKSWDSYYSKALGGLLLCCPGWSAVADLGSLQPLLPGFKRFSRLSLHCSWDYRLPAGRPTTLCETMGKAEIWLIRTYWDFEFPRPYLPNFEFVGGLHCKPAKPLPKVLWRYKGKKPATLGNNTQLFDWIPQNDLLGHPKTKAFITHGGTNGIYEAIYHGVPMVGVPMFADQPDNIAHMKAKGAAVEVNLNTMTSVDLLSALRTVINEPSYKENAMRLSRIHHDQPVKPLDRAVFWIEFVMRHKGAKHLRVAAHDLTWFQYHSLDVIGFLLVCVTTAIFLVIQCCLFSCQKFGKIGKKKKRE

[3] = target: T3, UDP-glucuronosyltransferase 1A10 (Homo sapiens, UniProt Q9HAW8); assay: Drug metabolism assessed as recombinant human C-terminal His-tagged UGT1A10-mediated 16-epiestriol-3-glucuronide formation after 15 to 60 mins by Michaelis-Menten equation analysis in presence of UDPGA; details: recombinant enzyme
T3 sequence (Q9HAW8 whole entry): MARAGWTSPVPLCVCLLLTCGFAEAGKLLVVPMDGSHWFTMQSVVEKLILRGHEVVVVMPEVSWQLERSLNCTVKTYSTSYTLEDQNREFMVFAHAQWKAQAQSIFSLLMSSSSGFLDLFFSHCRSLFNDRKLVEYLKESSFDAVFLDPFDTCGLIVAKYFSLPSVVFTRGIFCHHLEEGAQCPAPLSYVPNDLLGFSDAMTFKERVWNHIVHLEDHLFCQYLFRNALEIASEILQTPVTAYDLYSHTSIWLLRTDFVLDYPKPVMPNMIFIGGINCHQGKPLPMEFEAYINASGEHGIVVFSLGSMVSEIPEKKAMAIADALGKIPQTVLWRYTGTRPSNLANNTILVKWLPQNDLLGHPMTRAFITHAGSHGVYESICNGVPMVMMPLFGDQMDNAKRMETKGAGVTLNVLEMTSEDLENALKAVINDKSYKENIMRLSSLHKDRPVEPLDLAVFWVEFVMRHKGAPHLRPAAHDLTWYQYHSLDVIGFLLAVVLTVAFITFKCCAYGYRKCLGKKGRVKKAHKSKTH
In short: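 For kinetics, the aglycone ranged from 0.2 to 300 μM in DMSO (10% final) with 5 mM UDPGA, 10 mM MgCl₂ and 50 mM phosphate pH 7.4. Enzyme was UGT-enriched insect cell membranes. Incubation was 15–60 min at 37°C, in triplicate, keeping substrate consumption ≤10%. Products were measured by HPLC and fitted to Michaelis-Menten. Rates were normalized to expression level.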

[4] = target: T4, UDP-glucuronosyltransferase 2B17 (Homo sapiens, UniProt O75795); assay: Drug metabolism assessed as recombinant human C-terminal His-tagged UGT2B17-mediated 16-epiestriol-16-glucuronide formation after 15 to 60 mins by Michaelis-Menten equation analysis in presence of UDPGA; details: recombinant enzyme
T4 sequence (O75795 whole entry): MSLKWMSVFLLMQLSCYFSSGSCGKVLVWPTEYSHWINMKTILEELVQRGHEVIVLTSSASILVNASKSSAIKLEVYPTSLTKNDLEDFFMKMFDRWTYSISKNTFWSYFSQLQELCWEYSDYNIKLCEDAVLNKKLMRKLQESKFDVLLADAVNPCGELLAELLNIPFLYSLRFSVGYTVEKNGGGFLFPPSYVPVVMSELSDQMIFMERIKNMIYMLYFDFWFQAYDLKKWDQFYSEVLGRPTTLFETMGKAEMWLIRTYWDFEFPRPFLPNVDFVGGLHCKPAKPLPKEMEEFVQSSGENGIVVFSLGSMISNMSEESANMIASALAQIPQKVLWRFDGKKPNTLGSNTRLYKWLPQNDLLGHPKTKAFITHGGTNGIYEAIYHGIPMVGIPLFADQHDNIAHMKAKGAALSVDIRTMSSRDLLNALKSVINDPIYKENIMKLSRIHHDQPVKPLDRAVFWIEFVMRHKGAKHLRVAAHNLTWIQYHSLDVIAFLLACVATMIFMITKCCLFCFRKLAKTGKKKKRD

[5] = Drug metabolism in human intestine microsomes assessed as 16-epiestriol-3-glucuronide formation after 15 to 60 mins by Michaelis-Menten equation analysis in presence of UDPGA
In short: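 Pooled human intestine microsomes (6 donors), 0.5 or 10 µg, with alamethicin at 5% of total protein. Incubated with 50 mM phosphate pH 7.4, 10 mM MgCl₂, 5 mM UDPGA and 10% DMSO for 15–60 min at 37°C. Each glucuronide regioisomer quantified by HPLC, in triplicate, with substrate consumption at or below 10%.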

| Drug metabolism [1] | Drug metabolism [2] | Drug metabolism [3] [pmol/min/mg] | Drug metabolism [4] [pmol/min/mg] | Km [5] [µM] | Vmax [5] [pmol/min/mg] | SMILES |
| --- | --- | --- | --- | --- | --- | --- |
| metabolite_detected | metabolite_detected |  |  |  |  | C[C@]12CC[C@@H]3c4ccc(O)cc4CC[C@H]3[C@@H]1C[C@@H](O)[C@H]2O |
|  |  | 3500 | 5 | 50 | 4111 | C[C@]12CC[C@@H]3c4ccc(O)cc4CC[C@H]3[C@@H]1C[C@H](O)[C@@H]2O [EPIESTRIOL] |
